{"source": "ChEMBL document CHEMBL1140185", "about": "“Conjugated chitosan as a novel platform for oral delivery of paclitaxel” (J Med Chem, 2008)", "key": {"[1]": {"test": "Oral bioavailability in cyclosporine A pretreated ICR mouse", "assay_type": "ADME, organism-based", "conditions": "in vivo, in the assay text read “in ICR mouse” for “in cyclosporine A pretreated ICR mouse”", "method_in_brief": "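ICR mice (25-30 g) fasted 12 h, then gavaged with PTX or conjugate (PTX-equivalent). The oral solution included 15 mg/kg cyclosporine A where given. Retro-orbital blood spun at 3000g for 20 min; plasma PTX measured by HPLC. n = 4-5.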"}, "[2]": {"test": "Half life in ICR mouse at 10 mg/kg, iv", "assay_type": "ADME, organism-based", "parameters": "dose 10 mg/kg, route intravenous", "conditions": "in vivo", "method_in_brief": "(§1)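 ICR mice (25-30 g). IV arm: 10 mg/kg PTX in cremophor EL/ethanol via tail vein. Oral arm: 5 or 10 mg PTX-equivalent/kg conjugate in 10% DMSO by gavage after a 12 h fast. Retro-orbital blood taken into sodium citrate and spun 800g for 20 min. Plasma extracted with ethyl acetate; free PTX measured by HPLC. Oral bioavailability is relative to 10 mg/kg IV. n = 5.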"}, "NCI-H358 [3]": {"tested_on": "NCI-H358", "test": "Anticancer activity against human NCI-H358 cells by MTT assay", "assay_type": "functional, cell-based"}, "[4]": {"test": "AUC (0 to 48 hrs) in ICR mouse at 10 mg/kg, iv", "assay_type": "ADME, organism-based", "parameters": "time < 48 hr, dose 10 mg/kg, route intravenous", "conditions": "plasma", "method_in_brief": "as §1"}, "SK-OV-3": {"tested_on": "SK-OV-3", "test": "Anticancer activity against human SKOV3 cells by MTT assay", "assay_type": "functional, cell-based"}, "NCI-H358 [5]": {"tested_on": "NCI-H358", "test": "Antitumor activity against human NCI-H358 cells xenografted NCR nu/nu mouse assessed as suppression of tumor growth at 10 mg/kg, iv", "assay_type": "functional", "method_in_brief": "(§2)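 Female athymic NCR nu/nu mice (20-25 g), inoculated sc with about 6 × 10^6 NCI-H358 cells. Dosing began at tumors ≥150 mm3: 10 mg/kg/day formulated PTX iv, or conjugate po, every other day for six doses. Saline and LMWC controls. Caliper volumes taken as (1/2)(L × W2), and body weight tracked. n = 8-12; Student's t-test.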"}, "MDA-MB-231": {"tested_on": "MDA-MB-231", "test": "Anticancer activity against human MDA-MB-231 cells by MTT assay"}, "Mus musculus [6]": {"tested_on": "Mus musculus", "test": "Toxicity in human NCI-H358 cells xenografted NCR nu/nu mouse assessed as decrease in body weight at 10 mg/kg, iv", "assay_type": "organism-based", "parameters": "dose 10 mg/kg, route intravenous", "conditions": "in vivo", "method_in_brief": "as §2"}, "Mus musculus [7]": {"tested_on": "Mus musculus", "test": "Bioavailability in ICR mouse at 10 mg/kg, iv", "assay_type": "ADME, organism-based", "conditions": "in vivo", "method_in_brief": "as §1"}, "[8]": {"test": "Drug uptake in tumor of iv dosed C57BL/6 mouse bearing mouse B16F10 cells after 30 mins", "assay_type": "ADME, organism-based, C57BL6, Neoplasm, B16-F10", "conditions": "in vivo, 0.5 h"}}}
{"compound": "CC(=O)O[C@H]1C(=O)[C@@]2(C)[C@H]([C@H](OC(=O)c3ccccc3)[C@]3(O)C[C@H](OC(=O)[C@H](O)[C@@H](NC(=O)c4ccccc4)c4ccccc4)C(C)=C1C3(C)C)[C@]1(OC(C)=O)CO[C@@H]1C[C@@H]2O", "note": "[PACLITAXEL]", "values": [{"measurement": "bioavailability", "setting": "[1]", "result": 0.23, "unit": "%"}, {"measurement": "half-life", "setting": "[2]", "result": 33.6, "unit": "min"}, {"measurement": "IC50", "setting": "NCI-H358 [3]", "result": 3.8, "unit": "µg/mL"}, {"measurement": "AUC(0-t) at 48 h", "setting": "[4]", "result": 35300, "unit": "ng·h/mL"}, {"measurement": "IC50", "setting": "SK-OV-3", "result": 4, "unit": "µg/mL"}, {"measurement": "Activity", "setting": "NCI-H358 [5]", "result": 80, "unit": "%"}, {"measurement": "IC50", "setting": "MDA-MB-231", "result": 3.9, "unit": "µg/mL"}, {"measurement": "Activity", "setting": "Mus musculus [6]", "result": "Toxic"}, {"measurement": "F", "setting": "Mus musculus [7]", "result": 100, "unit": "%"}, {"measurement": "Drug uptake", "setting": "[8]", "result": 0.5, "unit": "%"}]}
